Experimental data published in article PMC5987874 (The Journal of General Physiology, 2018).
Substitutions are numbered along the chain they refer to. Values joined by “and” are separate entries in the source; they are usually repeats but may differ in a detail not shown here. Equal entries are not always repeated.

Experiments:
Assay in all cases: Whole-cell voltage clamp, Zn^2+ modulation of GAQ gating
Type in all cases: cell-based
[1] = molecular target: T1, human Hv1 H140A (H^2.40A) (Homo sapiens, UniProt Q96D96, H140A)
T1 sequence (Q96D96 1-273 H140A): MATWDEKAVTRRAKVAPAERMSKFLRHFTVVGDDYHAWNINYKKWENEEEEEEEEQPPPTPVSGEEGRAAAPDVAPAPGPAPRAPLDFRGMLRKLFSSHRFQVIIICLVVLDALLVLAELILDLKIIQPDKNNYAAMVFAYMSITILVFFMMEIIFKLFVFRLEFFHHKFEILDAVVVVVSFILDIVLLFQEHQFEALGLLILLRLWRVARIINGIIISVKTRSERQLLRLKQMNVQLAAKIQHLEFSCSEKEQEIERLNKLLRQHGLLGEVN
Method in brief: (§1)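 Whole-cell patch clamp at ~21°C. Pipette and bath (mM): ~80 TMA-MeSO3, 100 Bis-Tris, 8 HCl, pH 6.5, 310–320 mOsm. ZnCl2 was diluted into bath solution and applied by gravity superfusion, at least 2 min per change. Test step voltage was set per construct from its V0.5. G_STEP = end-of-step current/(V−V_REV). Effect = 1 − G_Zn/G_control, fitted to the Hill equation. IC50 and nH are means ± SEM from separate cells. ΔpIC50 was tested by unpaired t test, P<0.05.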

[2] = molecular target: T2, human Hv1 E119H (E^1.58H) (Homo sapiens, UniProt Q96D96, E119H)
T2 sequence (Q96D96 1-273 E119H): T1 sequence (Q96D96 1-273 H140A) with E119H, A140H
Method in brief: as §1

human Hv1 E119H-H193A = molecular target: T3, human Hv1 E119H-H193A (Homo sapiens, UniProt Q96D96, E119H/H193A)
T3 sequence (Q96D96 1-273 E119H/H193A): T1 sequence (Q96D96 1-273 H140A) with E119H, A140H, H193A
Method in brief: as §1

[3] = molecular target: T4, human Hv1 D112N (D^1.51N) (Homo sapiens, UniProt Q96D96, D112N)
T4 sequence (Q96D96 1-273 D112N): T1 sequence (Q96D96 1-273 H140A) with D112N, A140H
Method in brief: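 Zn2+ effect was read from tail current, not end-of-step current. Whole-cell recording at ~21°C with pH 6.5 pipette and bath solutions (mM: ~80 TMA-MeSO3, 100 Bis-Tris, 8 HCl). ZnCl2 was diluted in bath solution and gravity-superfused, at least 2 min per change. Concentration–response was fitted to the Hill equation, with IC50 values from separate cells. ΔpIC50 was compared by unpaired Student's t test, P<0.05.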

[4] = VSTEP 100 mV, calculated as log (IC50)

In the case of `[Cl-].[Cl-].[Zn+2]` [Zn^2+, ZnCl2], the “nH, fit of the mean data to a Hill function” value (from here on “nH, fit of the mean data”) ([1]; Fig. 2C) is reported as 0.7, the “Mean ΔpIC50 = (pIC50_1 - pIC50_2)” value ([1]; H140A vs WT) is reported as −1.02 and the Hill value ([1]; VSTEP 100 mV) is reported as 0.67. The pIC50 [1, 4] was −4.41, the IC50 ([1]; read-out: IC50, fit of the mean data to a Hill function, Fig. 2C) was 39 µM and the “Mean ΔpIC50 = (pIC50_1 - pIC50_2)” value ([2]; E119H vs WT) was 0.8 and 0.77. For the same compound, the “nH, fit of the mean data” value ([2]; Fig. 3C) was 0.9, the Hill value ([2]; VSTEP 100 mV) was 1.08 and the pIC50 [2, 4] was 6.22. For the same compound, the IC50 ([2]; read-out: IC50, fit of the mean data to a Hill function, Fig. 3C) was 0.6 µM, the “Mean ΔpIC50 = (pIC50_1 - pIC50_2)” value (human Hv1 E119H-H193A; E119H-H193A vs H193A) was 1.38 and the “nH, fit of the mean data” value (human Hv1 E119H-H193A; Fig. 4A) was 0.7. For the same compound, the Hill value (human Hv1 E119H-H193A; VSTEP 100 mV) was 0.86, the pIC50 (human Hv1 E119H-H193A; [4]) was 5.45 and the IC50 (human Hv1 E119H-H193A; read-out: IC50, fit of the mean data to a Hill function, Fig. 4A) was 4.2 µM. The “Mean ΔpIC50 = (pIC50_1 - pIC50_2)” value ([3]; D112N vs WT) was −0.03, the Hill value ([3]; VSTEP 140 mV, determined from tail current) was 0.76 and the pIC50 ([3]; VSTEP 140 mV, determined from tail current, calculated as log (IC50)) was 5.03. The IC50 ([3]; read-out: Mean IC50 @ VSTEP, VSTEP 140 mV, pH 6.5, determined from tail current) was 9.5 µM.
